The text below walks through data of article PMC3859345 (Science translational medicine, 2013).

Entries after “also recorded” stand apart in the source; their conditions may differ. Where no end group is shown, it is not given here. The star is where a group is joined. FITC = O=C1OC2(c3ccc(O)cc3Oc3cc(O)ccc32)c2ccc(NC(=S)*)cc21; Ahx = NCCCCCC(=O)O

Data set [1] in a line: Fluorescence emission spectra. The class given is physicochemical. The following applies: 100 μM in PBS, 471 nm excitation.
In a further data set the test system is adenocarcinoma cells. The data set is described as follows: Flow cytometry, adenocarcinoma cells. Type of data set: binding, human. The following applies: for mean intensity of controls lower than that for ASY*-FITC: flow cytometry, relative to ASY*-FITC. An outline of the steps: (§1)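 Adenocarcinoma and non-neoplastic Q-hTERT cells, grown as adherent monolayers at 37°C, 5% CO2, incubated with FITC-labelled peptide, with FITC-labelled control peptides (including a scrambled sequence), or left unstained. Mean fluorescence intensity measured by flow cytometry.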
In general terms: Flow cytometry measures light scatter and fluorescence of single cells or particles in a stream.

The subject of data set [2] is Q-hTERT cells. The data set is described as follows: Flow cytometry, Q-hTERT cells. Type of data set: binding, human. An outline of the steps: as §1
In data set [3] the test system is H460, FLO1, OE33, and OE19 adenocarcinoma cells. The data set can be described thus: Confocal fluorescence microscopy, control peptides. The class given is binding, human. The conditions noted are these: compared with ASY*-FITC.
Data set [4] in a line: Stability testing of lyophilized powder. The conditions noted are these: −20°C. The class given is physicochemical. An outline of the steps:
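GMP-synthesized FITC-peptide aliquoted into amber vials crimp-sealed with septa and stored at −20°C. Monitored by appearance (colour), HPLC and mass spectrometry over 3 years.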

Data set [5] deals with H460 cells. The data set can be described thus: Binding affinity. Details: species or system human. The conditions noted are these: read-out: apparent dissociation constant (kd); ASY*-FITC to H460 cells; averages from 3 independent experiments; least squares fit. An outline of the steps:
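Human H460 lung adenocarcinoma cells were grown as adherent monolayers in DMEM with 10% FBS and 100 U/ml penicillin/streptomycin at 37°C, 5% CO2. They were incubated with FITC-labeled test peptide, and the apparent dissociation constant was derived from cell-bound fluorescence. Values are averages of 3 independent experiments.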

Data set [6] deals with H460 cells. The data set is described as follows: Binding kinetics. Details: species or system human. The following applies: ASY*-FITC to H460 cells; least squares fit. The method in brief:
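H460 lung adenocarcinoma cells grown as adherent monolayers in DMEM with 10% FBS and 100 U/ml penicillin/streptomycin at 37°C, 5% CO2. Association time constant k determined for FITC-labelled peptide binding to these cells.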

Data set [7] concerns H460 adenocarcinoma cells. The data set is described as follows: Confocal fluorescence microscopy, H460. The class given is binding, human. An outline of the steps: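 Adherent H460 cultures (DMEM, 10% FBS, P/S, 37°C, 5% CO2) were incubated with FITC-labeled test peptide and examined by confocal fluorescence microscopy for plasma-membrane labeling. Non-neoplastic Q-hTERT Barrett's cells, grown in keratinocyte serum-free medium with 50 μg/ml bovine pituitary extract and 0.005 μg/ml EGF, were the control line.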

For data set [8], the system named is FLO1 adenocarcinoma cells. The data set can be described thus: Confocal fluorescence microscopy, FLO1. The class given is binding, human. An outline of the steps:
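FLO1 esophageal adenocarcinoma cells cultured as adherent monolayers in DMEM with 10% FBS, penicillin/streptomycin and 5 μg/ml plasmocin at 37°C, 5% CO2. Plasma-membrane binding of FITC-labelled peptide assessed by confocal fluorescence microscopy.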

In data set [9] the test system is OE33 adenocarcinoma cells. The data set can be described thus: Confocal fluorescence microscopy, OE33. The class given is binding, human. An outline of the steps:
(§2)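 Adherent OE19 and OE33 esophageal carcinoma monolayers maintained at 37°C, 5% CO2 in RPMI-1640 with 10% FBS, penicillin/streptomycin and 5 μg/ml plasmocin. FITC-labelled peptide binding to the plasma membrane examined by confocal fluorescence microscopy.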

Data set [10] relates to OE19 adenocarcinoma cells. The data set can be described thus: Confocal fluorescence microscopy, OE19. Type of data set: binding, human. An outline of the steps: as §2
Data set [11] has as its system Q-hTERT cells. The data set is described as follows: Confocal fluorescence microscopy, Q-hTERT. The class given is binding, human. The conditions noted are these: Q-hTERT BE cells. An outline of the steps:
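Non-neoplastic Q-hTERT Barrett's cells kept in keratinocyte serum-free medium with 50 μg/ml bovine pituitary extract, 0.005 μg/ml recombinant human EGF and penicillin/streptomycin, as adherent monolayers at 37°C, 5% CO2. Binding of FITC-labelled peptide checked by confocal fluorescence microscopy.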

Data set [12] has as its system human esophageal mucosa (squamous, BE, HGD, EAC). The data set can be described thus: Ex vivo fluorescence stereomicroscopy of resected esophageal specimens. The following applies: 1 mm^2 regions, 12 EMR specimens. The class given is binding.
Data set [13] deals with Barrett's neoplasia (HGD/EAC). The data set is described as follows: Confocal endomicroscopy in vivo after topical peptide administration. Set-up: species or system human.
The subject of data set [14] is human subjects. The following applies: in vivo.
The test system of data set [15] is human subjects. The data set is described as follows: Peptide safety in humans.
Data set [16] has as its system human H460 adenocarcinoma cells. The data set is described as follows: Phage display biopanning, phage count / pfu binding to H460 cells. The conditions noted are these: pfu counts.
Data set [17] has as its system H460 cells. The data set is described as follows: Competitive binding with ASY*-FITC on H460 cells. Details: species or system human. The following applies: unlabeled competitor 100 to 1000 μM (GGG* control at concentrations up to 1000 μM, P>0.05, unpaired t-test).
Another data set deals with ovarian cancer. The conditions noted are these: topical administration, mouse model of ovarian cancer; cited from earlier work.

For the compound `O=C1OC2(c3ccc(O)cc3Oc3cc(O)ccc32)c2ccc(N=C=S)cc21` [FITC, reference compound], the peak emission in [1] amounted to 519 nm.
Regarding AADYYSN-GGGSK-FITC, the “mean intensity of controls lower than that for ASY*-FITC” value in the data set on adenocarcinoma cells is given as below 3 fold. In addition, the “difference between ASY*-FITC and control peptides on binding to Q-hTERT cells” value in the data set with Q-hTERT cells [2] was “No difference”. Besides, the “fluorescence signal of control peptides” value in data set [3] is “Significantly less signal”.
In [1], ASYNYDA [ASY*-FITC] registered a peak emission of 519 nm. The “purity on HPLC at end of stability testing” value in [4] (36 months, initial 97%) is recorded as 95%. Moreover, the “change in purity on HPLC” value in data set [4] (over 36 months (97% to 95%)) is ~ 2%. Further, in the data set on H460 cells [5], the Kd came to 32 nM. Moreover, the “apparent association rate constant (k)” value in the data set with H460 cells [6] was 0.2 min⁻¹. Further, the “binding on flow cytometry (in words)” value in the data set with adenocarcinoma cells (compared with control peptides) is listed as “stronger binding to the adenocarcinoma cells”. The “difference between ASY*-FITC and control peptides on binding to Q-hTERT cells” value in the data set on Q-hTERT cells [2] is “No difference”. Further, in [7], the “binding to plasma membrane (confocal), H460” value was “binding of ASY*-FITC to the plasma membrane”. Also, the “binding to plasma membrane (confocal), FLO1” value in data set [8] is listed as “binding of ASY*-FITC to the plasma membrane; also recorded: specific binding”. Besides, the “binding to plasma membrane (confocal), OE33” value in [9] is on record as “binding of ASY*-FITC to the plasma membrane; also recorded: specific binding”. The “binding to plasma membrane (confocal), OE19” value in [10] was “binding of ASY*-FITC to the plasma membrane; also recorded: specific binding”. For the same compound, in the data set on Q-hTERT cells [11], the “binding to Q-hTERT cells” value is “did not bind to Q-hTERT cells”. For the same compound, in [12], the “mean fluorescence intensities for HGD and EAC versus non-dysplastic BE and squamous” value was “significantly greater than non-dysplastic BE and squamous”. Further, in [13] (25 human subjects, topical 5 ml of 100 μM, 5 min incubation), the “greater fluorescence intensity for HGD/EAC (neoplasia) than for BE and squamous” value came out at 3.8 fold. In addition, in data set [13] (HGD and EAC crypts, confocal endomicroscopy), the “in vivo binding, HGD and EAC” value is on record as “specific peptide binding to neoplastic crypts”. In addition, the “specificity for HGD/EAC” value in data set [13] (T/B ratio threshold 4.2, 95% CI: 85%–100%, 25 human subjects) is given as 97%. In addition, the “in vivo binding, squamous epithelium” value in data set [13] (normal squamous epithelium, confocal endomicroscopy) was “no peptide binding”. Also, in [13] (topical administration), the onset of binding was ~ 5 minutes. Further, in the data set on human subjects [14], the “mean post/pre-EMR WBC ratio at 24 hours” value was 1.7±0.4; the “post/pre-EMR WBC ratio without peptide compared with peptide and EMR” value is on record as “not significantly different”. The “mean WBC count ratio by day 5” value in the data set on human subjects [15] (14 out of 21 patients with leukocytosis resolved, SD, P<0.01, Mann Whitney test) was 1.1±0.2. Also, the “mean white blood cell (WBC) count at 24 hours” value in the data set with human subjects [15] (21 patients with EMR, baseline 7.0×10^3, P<0.01, unpaired t-test, transient) is 11.1×10^3. In the data set on human subjects [15] (BE patients, topical), the “safety of topical application (in words)” value was “safe and effective”. Further, the “patients with leukocytosis resolved by day 5” value in the data set on human subjects [15] (after EMR with peptide, remaining 7 patients after day 5) is 14 out of 21. Also, the urinalyses entry in the data set on human subjects [15] (all 25 patients, baseline and post-procedure) was “within normal limits”. The “relation of adverse events to the peptide” value in the data set with human subjects [15] (all adverse events, clinical study) is “unlikely to have been related to the peptide”. Further, the “toxicity attributed to the peptide” value in the data set with human subjects [15] (animal and patient studies) is given as “No toxicity was attributed to the peptide”.
For the compound ASYNYDA [ASYNYDA phage], in [16] (H460 vs Q-hTERT BE cells), the “greater binding for H460 than for Q-hTERT cells” value came out at 5.3 fold. The “greater binding for H460 cells in comparison to wild-type (WT)-phage” value in data set [16] (vs WT-phage (no peptides expressed)) was above 10 fold.
With GGGAGGGAGGGK, the “inhibition of ASY*-FITC binding (fluorescence intensity)” value in the data set on H460 cells [17] was “No significant reduction in fluorescence intensity”.
Turning to GGGAGGGAGGGK-FITC, in the data set on adenocarcinoma cells, the “mean intensity of controls lower than that for ASY*-FITC” value is reported as below 3 fold. In addition, the “difference between ASY*-FITC and control peptides on binding to Q-hTERT cells” value in the data set on Q-hTERT cells [2] is “No difference”. Moreover, the “fluorescence signal of control peptides” value in data set [3] was “Significantly less signal”.
The corresponding values for MNDPIPQ-GGGSK-FITC are below 3 fold, “No difference” and “Significantly less signal”.
The corresponding values for {FITC-Ahx}-ASYNYDA are below 3 fold, “No difference” and “Significantly less signal”.
Take “γ-glutamyl hydroxymethyl rhodamine green”: the “time to fluorescence activation” value in the data set on ovarian cancer is reported as ~ 1 minute.
